Laboratory results published in ChEMBL document CHEMBL3244330, “Structure--activity relationships of n-substituted dopamine and 2-amino-6,7-dihydroxy-1,2,3,4-tetrahydronaphthalene analogues: behavioral effects in lesioned and reserpinized mice” (J Med Chem, 1979).
Activity calls are given as the source filed them. The calls are words filed in the database; no cut-off is given here.

Experiments:
Mus musculus [1] = assay: Postural effect on caudectomized Swiss albino mouse assessed as latency to onset time of asymmetric postural effect at 100.5 mg/kg, ip; type: functional, organism-based; design: dose 100.5 mg/kg
Outline: (§1)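 Male Swiss albino Hale-Stoner mice with a right caudectomy made by suction. A lesion was accepted if the mouse responded to apomorphine 4 weeks after surgery. Compounds were dissolved in 0.9% saline and injected ip at random into groups of six, with a maximum dose of 0.348 mmol/kg. 18 mice were used per compound, and mice were retested after 5–6 day intervals. Onset and duration of the asymmetric posture are reported as mean ± SE from six animals.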

Mus musculus [2] = assay: Postural effect on caudectomized Swiss albino mouse assessed as latency to onset time of asymmetric postural effect at 51.9 mg/kg, ip; type: functional, organism-based; design: dose 51.9 mg/kg
Outline: (§2)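 Male Swiss albino Hale-Stoner mice with right caudectomy by suction, used if responsive to apomorphine 4 weeks post-lesion. Compound in 0.9% saline given ip, maximum 0.348 mmol/kg. 18 mice per compound in random groups of six, retested after 5–6 day intervals. Onset latency and duration of asymmetric posture recorded; mean ± SE from six animals.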

Mus musculus [3] = assay: Postural effect on caudectomized Swiss albino mouse assessed as latency to onset time of asymmetric postural effect at 85 mg/kg, ip; type: functional, organism-based; design: dose 85 mg/kg; outline: as §1
Mus musculus [4] = assay: Postural effect on caudectomized Swiss albino mouse assessed as time duration of asymmetric posture at 22.6 mg/kg, ip; type: functional; conditions: route intraperitoneal; outline: as §1
Mus musculus [5] = assay: Postural effect on caudectomized Swiss albino mouse assessed as time duration of asymmetric posture at 45.2 mg/kg, ip; type: functional; conditions: route intraperitoneal; outline: as §1
Mus musculus [6] = assay: Postural effect on caudectomized Swiss albino mouse assessed as time duration of asymmetric posture at 67.8 mg/kg, ip; type: functional; conditions: route intraperitoneal
Outline: (§3)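 Male Swiss albino Hale-Stoner mice given a right caudectomy by suction. The lesion counted as successful if the mice reacted to apomorphine 4 weeks later. Drug was given ip in 0.9% saline, up to 0.348 mmol/kg, to randomised groups of six, with 5-6 days before reuse. Onset and duration of asymmetric posture are reported as mean ± SE from six animals.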

Mus musculus [7] = assay: Postural effect on caudectomized Swiss albino mouse assessed as latency to onset time of asymmetric postural effect at 22.6 mg/kg, ip; type: functional; conditions: route intraperitoneal; outline: as §1
Mus musculus [8] = assay: Postural effect on caudectomized Swiss albino mouse assessed as latency to onset time of asymmetric postural effect at 45.2 mg/kg, ip; type: functional; conditions: route intraperitoneal; outline: as §1
Mus musculus [9] = assay: Postural effect on caudectomized Swiss albino mouse assessed as latency to onset time of asymmetric postural effect at 67.8 mg/kg, ip; type: functional; conditions: route intraperitoneal; outline: as §1
Mus musculus [10] = assay: Reversal of reserpine-induced catalepsy in ip dosed Swiss albino (CD1) mouse; type: functional
Outline: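 Male Swiss albino CD1 mice, 5 weeks old, got reserpine 5 mg/kg ip, then α-MTM 250 mg/kg ip 17 h later, then the test drug ip 4 h after that. Catalepsy was scored by the rubber-stopper test (time to step off the stopper). At least four doses were used, with ≥8 mice per dose. ED50 was taken from a log-probit plot of percent responders against dose.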

Mus musculus [11] = assay: Postural effect on caudectomized Swiss albino mouse assessed as latency to onset time of asymmetric postural effect at 96 mg/kg, ip; type: functional, organism-based; design: dose 96 mg/kg; outline: as §1
Mus musculus [12] = assay: Postural effect on caudectomized Swiss albino mouse assessed as latency to onset time of asymmetric postural effect at 26.3 mg/kg, ip; type: functional, organism-based; design: dose 26.3 mg/kg; outline: as §1
Mus musculus [13] = assay: Postural effect on caudectomized Swiss albino mouse assessed as latency to onset time of asymmetric postural effect at 52.6 mg/kg, ip; type: functional, organism-based; design: dose 52.6 mg/kg; outline: as §1
Mus musculus [14] = assay: Postural effect on caudectomized Swiss albino mouse assessed as latency to onset time of asymmetric postural effect at 78.9 mg/kg, ip; type: functional; conditions: route intraperitoneal; outline: as §1
Mus musculus [15] = assay: Postural effect on caudectomized Swiss albino mouse assessed as latency to onset time of asymmetric postural effect at 92 mg/kg, ip; type: functional; conditions: route intraperitoneal; outline: as §1
Mus musculus [16] = assay: Postural effect on caudectomized Swiss albino mouse assessed as latency to onset time of asymmetric postural effect at 105.1 mg/kg, ip; type: functional; conditions: route intraperitoneal; outline: as §1
Mus musculus [17] = assay: Postural effect on caudectomized Swiss albino mouse assessed as time duration of asymmetric posture at 78.9 mg/kg, ip; type: functional; conditions: route intraperitoneal; outline: as §3
Mus musculus [18] = assay: Postural effect on caudectomized Swiss albino mouse assessed as time duration of asymmetric posture at 92 mg/kg, ip; type: functional; conditions: route intraperitoneal; outline: as §3
Mus musculus [19] = assay: Postural effect on caudectomized Swiss albino mouse assessed as time duration of asymmetric posture at 105.1 mg/kg, ip; type: functional; conditions: route intraperitoneal; outline: as §1
Mus musculus [20] = assay: Reversal of reserpine-induced catalepsy in Swiss albino (CD1) mouse at 0.348 mmol/kg, ip; type: functional, organism-based
Mus musculus [21] = assay: Postural effect on caudectomized Swiss albino mouse assessed as latency to onset time of asymmetric postural effect at 30.4 mg/kg, ip; type: functional; conditions: route intraperitoneal; outline: as §2
Mus musculus [22] = assay: Postural effect on caudectomized Swiss albino mouse assessed as latency to onset time of asymmetric postural effect at 60.8 mg/kg, ip; type: functional; conditions: route intraperitoneal; outline: as §2
Mus musculus [23] = assay: Postural effect on caudectomized Swiss albino mouse assessed as time duration of asymmetric posture at 30.4 mg/kg, ip; type: functional; conditions: route intraperitoneal; outline: as §2
Mus musculus [24] = assay: Postural effect on caudectomized Swiss albino mouse assessed as time duration of asymmetric posture at 60.8 mg/kg, ip; type: functional; conditions: route intraperitoneal; outline: as §2
Mus musculus [25] = assay: Postural effect on caudectomized Swiss albino mouse assessed as latency to onset time of asymmetric postural effect at 120 mg/kg, ip; type: functional, organism-based; design: dose 120 mg/kg; outline: as §1
Mus musculus [26] = assay: Postural effect on caudectomized Swiss albino mouse assessed as latency to onset time of asymmetric postural effect at 90.8 mg/kg, ip; type: functional, organism-based; design: dose 90.8 mg/kg; outline: as §1
Mus musculus [27] = assay: Postural effect on caudectomized Swiss albino mouse assessed as latency to onset time of asymmetric postural effect at 102.2 mg/kg, ip; type: functional, organism-based; design: dose 102.2 mg/kg; outline: as §2

With `CC(C)CNCCc1ccc(O)c(O)c1` the Activity (Mus musculus [1]) was “inactive”.

For `Oc1ccc(CCN(CCc2ccccc2)CCc2ccccc2)cc1O`, the Activity (Mus musculus [2]) was “inactive”.

With `CNCCc1ccc(O)c(O)c1` the Activity (Mus musculus [3]) was “inactive”.

Compound `CCCN(CC)CCc1ccc(O)c(O)c1.Cl` has a Time (Mus musculus [4]) of 2.3 min, a Time (Mus musculus [5]) of 6.3 min and a Time (Mus musculus [6]) of 11.2 min. The Time (Mus musculus [7]) was 3.2 min, the Time (Mus musculus [8]) was 3.2 min and the Time (Mus musculus [9]) was 3.6 min. The ED50 (Mus musculus [10]) was 33 mg/kg.

In the case of `CN(C)CCc1ccc(O)c(O)c1`, the Activity (Mus musculus [11]) is reported as “inactive”.

With `CCC(C)N(CCc1ccc(O)c(O)c1)C(C)CC.Cl` (stereo unspecified) the Activity (Mus musculus [12]) was “inactive”, the Activity (Mus musculus [13]) was “inactive” and the Time (Mus musculus [14]) was 1.8 min. It also gave a Time (Mus musculus [15]) of 5.2 min, a Time (Mus musculus [16]) of 5 min and a Time (Mus musculus [17]) of 7 min. The Time (Mus musculus [18]) was 7 min, the Time (Mus musculus [19]) was 10.8 min and the Activity (Mus musculus [20]) was “inactive”.

Work on `CCCN(CCCc1ccccc1)CCc1ccc(O)c(O)c1.Cl` yielded a Time (Mus musculus [21]) of 7.6 min, a Time (Mus musculus [22]) of 5.8 min and a Time (Mus musculus [23]) of 6.4 min. The Time (Mus musculus [24]) was 18.2 min and the ED50 (Mus musculus [10]) was 9 mg/kg.

With `CCCN(C)CCc1ccc(O)c(O)c1.Cl` the Activity (Mus musculus [25]) was “Active” and the ED50 (Mus musculus [10]) was 55 mg/kg.

In the case of `CCCCCN(CCCC)CCc1ccc(O)c(O)c1`, the Activity (Mus musculus [1]) is reported as “inactive”.

In the case of `CCCCCN(C)CCc1ccc(O)c(O)c1.Cl`, the ED50 (Mus musculus [10]) is reported as 46 mg/kg.

With `CCCCCNCCc1ccc(O)c(O)c1` the Activity (Mus musculus [26]) was “inactive”.

`Oc1ccc(CCNCCc2ccccc2)cc1O` was tested, and the Activity (Mus musculus [27]) was “inactive”.
